Laboratory results taken from ChEMBL document CHEMBL1122953, “Synthesis and antiarrhythmic and parasympatholytic properties of substituted phenols. 3. Modifications to the linkage region (region 3)” (1985).
The source made the active and inactive calls. The calls are words filed in the database; no cut-off is given here.

Experiments:
Canis familiaris [1] = species: Canis familiaris; test: Antiarrhythmic activity estimated by using the ouabain intoxicated dog model and the active dose of base in ouabain dog was reported.; type: functional, Canis lupus familiaris, Heart
How it was run: (§1)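 Dogs; ECG lead II recorded. Ouabain given iv as boluses of 40 µg/kg, then 20 µg/kg 30 min later, then 10 µg/kg every 15 min until a stable ventricular arrhythmia (>95% ectopic ventricular complexes) persisted 15 min. Test drug infused iv at 0.5 mg/kg per min until normal sinus rhythm held at least 10 min. Active dose is the mean of experiments ± SEM.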

Cavia porcellus = species: Cavia porcellus; test: Parasympatholytic activity and the % inhibition of guinea pig ileum contractile force at 4 mg/L of base was reported.; type: functional
How it was run: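 Isolated guinea pig ileum, electrically stimulated so contraction comes from acetylcholine released by postganglionic parasympathetic nerves. After about 60 min equilibration, tension was measured just before and during the steady-state response to drug at 4 mg/L. Result is % inhibition of contractile force.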

Canis familiaris [2] = test: Antiarrhythmic activity estimated by using the ouabain intoxicated dog model and the active dose of base in ouabain dog was reported at a dose of 20 mg/kg; Not effective; type: functional, organism-based; set-up: dose 20 mg/kg; details: Canis lupus familiaris, Heart; how it was run: as §1
Canis familiaris [3] = species: Canis familiaris; test: Antiarrhythmic activity estimated by using the ouabain intoxicated dog model and the active dose of base in ouabain dog was reported; Not effective; type: functional, organism-based; details: Canis lupus familiaris; Heart; how it was run: as §1
Canis familiaris [4] = test: Antiarrhythmic activity estimated by using the ouabain intoxicated dog model and the active dose of base in ouabain dog was reported. at a dose of 10 mg/kg; Not effective; type: functional, organism-based; set-up: dose 10 mg/kg; details: Canis lupus familiaris, Heart; how it was run: as §1
Canis familiaris [5] = species: Canis familiaris; test: Dose at which ouabain dog caused ventricular flutter; type: functional, Canis lupus familiaris, Heart; how it was run: as §1
Canis familiaris [6] = species: Canis familiaris; test: Dose at which ouabain dog failed to produce normal sinus rhythm; type: functional, Canis lupus familiaris; how it was run: as §1

Row | Compound | Dose (Canis familiaris [1]) | Inhibition (Cavia porcellus) | also measured
1 | Cc1ccccc1NC(=O)c1cc(CN2CCCC2)c(O)c(CN2CCCC2)c1 | 2.9 mg/kg |  | 
2 | O=C(Nc1cc(CN2CCCC2)c(O)c(CN2CCCC2)c1)c1ccccc1 | 3.4 mg/kg |  | 
3 | C=C[C@H]1CN2CC[C@H]1C[C@@H]2[C@@H](O)c1ccnc2ccc(OC)cc12 [QUINIDINE] | 10.5 mg/kg | 62% | 
4 | COc1ccc(C(=O)c2cc(CN3CCCC3)c(O)c(CN3CCCC3)c2)cc1 | 4.5 mg/kg | 12% | 
5 | O=C(Nc1ccccc1)c1cc(CN2CCCC2)c(O)c(CN2CCCC2)c1 | 2.8 mg/kg | 31% | 
6 | CC(C)N(CCC(C(N)=O)(c1ccccc1)c1ccccn1)C(C)C (configuration not stated) [DISOPYRAMIDE] | 4.4 mg/kg | 81% | 
7 | O=C(c1ccc(Cl)cc1)c1cc(CN2CCCC2)c(O)c(CN2CCCC2)c1 | 4.8 mg/kg |  | 
8 | O=C(Nc1nccs1)c1cc(CN2CCCC2)c(O)c(CN2CCCC2)c1 |  |  | DOSE (Canis familiaris [2]): inactive
9 | Cc1cccc(C)c1NC(=O)c1cc(CN2CCCC2)c(O)c(CN2CCCC2)c1 | 4.5 mg/kg |  | 
10 | O=S(=O)(Nc1cc(CN2CCCC2)c(O)c(CN2CCCC2)c1)c1ccccc1 | 10 mg/kg |  | 
11 | CCN(CC)CCNC(=O)c1ccc(N)cc1.Cl [PROCAINAMIDE HYDROCHLORIDE] | 29 mg/kg | 0% | 
12 | Cl.Oc1c(CN2CCCC2)cc(Cc2ccccc2)cc1CN1CCCC1 |  | 14.3% | DOSE (Canis familiaris [3]): inactive
13 | O=C(Nc1ccccc1)Nc1cc(CN2CCCC2)c(O)c(CN2CCCC2)c1 | 3.6 mg/kg |  | 
14 | O=C(Nc1cc(CN2CCOCC2)c(O)c(CN2CCOCC2)c1)c1ccccc1 | 16.5 mg/kg |  | 
15 | O=C(c1cc(CN2CCCC2)c(O)c(CN2CCCC2)c1)c1cc(CN2CCCC2)c(O)c(CN2CCCC2)c1 |  |  | DOSE (Canis familiaris [4]): inactive
16 | O=C(c1ccccc1)c1cc(CN2CCCC2)c(O)c(CN2CCCC2)c1 | 2.4 mg/kg | 9% | 
17 | Oc1c(CN2CCCC2)cc(Nc2ncnc3ccccc23)cc1CN1CCCC1 [CHANGROLIN] | 5.5 mg/kg | 43% | 
18 | Cc1ccccc1C(=O)Nc1cc(CN2CCCC2)c(O)c(CN2CCCC2)c1 | 2.7 mg/kg |  | 
19 | O=C(Nc1cc(CN2CCCCC2)c(O)c(CN2CCCCC2)c1)c1ccccc1 | 3 mg/kg | 33% | 
20 | CN(C(=O)c1ccccc1)c1cc(CN2CCCC2)c(O)c(CN2CCCC2)c1 | 16.2 mg/kg | 5% | 
21 | Cc1cccc(C)c1C(=O)Nc1cc(CN2CCCC2)c(O)c(CN2CCCC2)c1 | 3.2 mg/kg |  | 
22 | O=C(/C=C/c1ccccc1)Nc1cc(CN2CCCC2)c(O)c(CN2CCCC2)c1 | 14 mg/kg |  | Dose (Canis familiaris [5]): 8 mg/kg
23 | Cl.Oc1c(CN2CCCC2)cc(OCc2ccccc2)cc1CN1CCCC1 | 2 mg/kg | 62% | 
24 | Oc1c(CN2CCCC2)cc(Nc2ccccc2)cc1CN1CCCC1 | 5 mg/kg |  | Dose (Canis familiaris [6]): 17.5 mg/kg
